Here are results for eleven compounds from publication PMC2903386 (The Journal of Biological Chemistry, 2010).

A short description of series [1]: Effect of inhibitors on cleavage of RLQLKL ACPP by PyMT tumor cystic fluid. Type of series: biochemical, mouse. The note with it: for inhibition of cystic fluid cleavage of RLQLKL ACPP (in words): 5 μM Cy5-labeled RLQLKL ACPP, 2% cystic fluid, 2 h, 5 mM Ca-DTPA, 50 μM TPEN, 18 μM SB3CT, 50 nM GM6001, 0.26 μM prinomastat, 150 nM aprotinin, 100 μM leupeptin, 60 μM α1-antitrypsin, gel. In short, it runs like this:
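Cystic fluid was aspirated by syringe from surgically exposed fluid-filled mammary tumor nodules of PyMT mice. The 5 μm Cy5 peptide was incubated at 37 °C for 2 h in PBS with 1 μm ZnCl2. Inhibitors were used at manufacturer-recommended concentrations, including 10 μm E-64, 1 μm pepstatin A, protease inhibitor mixture III (1:1000) and mixture III plus DTPA. Cleavage was read by Tricine gel electrophoresis and Cy5 fluorescence imaging.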

A short description of series [2]: Tumor standardized uptake value. Type of series: in vivo. Particulars: mouse, iv.
Series [3] deals with PyMT mammary tumors. Kind of series: Fluorescence imaging contrast in PyMT tumor-bearing mice. Type of series: in vivo, mouse. The note with it: PyMT mice, fluorescence imaging 48 h postinjection of 3 nmol. In short, it runs like this: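 PyMT transgenic mice bearing spontaneous mammary tumors were anesthetized with ketamine 80 mg/kg plus midazolam 5 mg/kg (1:1) and weighed. They were injected via the tail vein with Cy5 peptide: free peptide 100 μl of 100 μM (10 nmol) or albumin-reactive peptide 100 μl of 30 μM (3 nmol). Maestro imaging (ex 640 ± 24 nm, em >700 nm) was done at 6 h or 48 h, comparing tumor with adjacent normal tissue.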

Non-standard residues stand in square brackets, D forms with d. Residues, ends and D or L forms follow the SMILES beside them. *: point of attachment. X1 = CC[N+]1=C(C=CC=CC=C2N(CCCCCC(=O)NCCN3C(=O)CC(*)C3=O)c3ccc(S(=O)(=O)O)cc3C2(C)C)C(C)(C)c2cc(S(=O)(=O)[O-])ccc21; Propanoyl(3-maleimido) = O=C1C=CC(=O)N1CCC(=O)*; Ahx = NCCCCCC(=O)O

As to `O=C(O)CN(CCN(CC(=O)O)CC(=O)O)CCN(CC(=O)O)CC(=O)O` [DTPA, diethylene triamine pentacetic acid], the “inhibition of cystic fluid cleavage of RLQLKL ACPP (in words)” value (“inhibition … of RLQLKL ACPP (in words)” below) in series [1] is given as “unaffected”. With `CNC(=O)[C@H](Cc1c[nH]c2ccccc12)NC(=O)[C@@H](CC(=O)NO)CC(C)C` [GM6001], the “inhibition … of RLQLKL ACPP (in words)” value in series [1] is recorded as “unaffected”. Moreover, the “inhibition of cystic fluid cleavage of RLQLKL ACPP at 1 μM (in words)” value in series [1] (GM6001 at 1 μM, data not shown) is recorded as “no inhibition”. Compound `CC[N+]1=C(C=CC=CC=C2N(CCCCCC(=O)NCCN3C(=O)CC(SC[C@@H](NC(=O)[C@@H](CCCNC(=N)N)NC(=O)[C@@H](CCCNC(=N)N)NC(=O)[C@@H](CCCNC(=N)N)NC(=O)[C@@H](CCCNC(=N)N)NC(=O)[C@@H](CCCNC(=N)N)NC(=O)[C@@H](CCCNC(=N)N)NC(=O)[C@@H](CCCNC(=N)N)NC(=O)[C@@H](CCCNC(=N)N)NC(=O)[C@@H](CCCNC(=N)N)NC(=O)[C@H](CC(C)C)NC(=O)[C@H](CCCCNC(C)=O)NC(=O)[C@H](CC(C)C)NC(=O)[C@H](CCC(N)=O)NC(=O)[C@H](CC(C)C)NC(=O)[C@H](CCCNC(=N)N)NC(=O)CCCCCNC(=O)[C@@H](CCC(=O)O)NC(=O)[C@@H](CCC(=O)O)NC(=O)[C@@H](CCC(=O)O)NC(=O)[C@@H](CCC(=O)O)NC(=O)[C@@H](CCC(=O)O)NC(=O)[C@@H](CCC(=O)O)NC(=O)[C@@H](CCC(=O)O)NC(=O)[C@@H](CCC(=O)O)NC(=O)[C@@H](CCC(=O)O)NC(=O)CCN4C(=O)C=CC4=O)C(N)=O)C3=O)c3ccc(S(=O)(=O)O)cc3C2(C)C)C(C)(C)c2cc(S(=O)(=O)[O-])ccc21` (stereo partly shown) [Mal-RLQLK(Ac)L ACPP] ({Propanoyl(3-maleimido)}-[dE][dE][dE][dE][dE][dE][dE][dE][dE][Ahx]RLQLK(Ac)L[dR][dR][dR][dR][dR][dR][dR][dR][dR][dC](X1)-NH2) registered an SUV at 48 h in series [2] (PyMT, 3 nmol) of 2.3 ± 0.6 SUV. In addition, the “Tumor to non-tumor contrast, albumin-reactive peptide” value in series [3] came out at 5.1 fold.

`CC[N+]1=C(C=CC=CC=C2N(CCCCCC(=O)NCCN3C(=O)CC(SC[C@@H](NC(=O)[C@@H](CCCNC(=N)N)NC(=O)[C@@H](CCCNC(=N)N)NC(=O)[C@@H](CCCNC(=N)N)NC(=O)[C@@H](CCCNC(=N)N)NC(=O)[C@@H](CCCNC(=N)N)NC(=O)[C@@H](CCCNC(=N)N)NC(=O)[C@@H](CCCNC(=N)N)NC(=O)[C@@H](CCCNC(=N)N)NC(=O)[C@@H](CCCNC(=N)N)NC(=O)CNC(=O)[C@@H](C)NC(=O)[C@@H](CC(C)C)NC(=O)CNC(=O)[C@@H](CC(C)C)NC(=O)[C@H]4CCCN4C(=O)CCCCCNC(=O)[C@@H](CCC(=O)O)NC(=O)[C@@H](CCC(=O)O)NC(=O)[C@@H](CCC(=O)O)NC(=O)[C@@H](CCC(=O)O)NC(=O)[C@@H](CCC(=O)O)NC(=O)[C@@H](CCC(=O)O)NC(=O)[C@@H](CCC(=O)O)NC(=O)[C@@H](CCC(=O)O)NC(=O)[C@H](N)CCC(=O)O)C(N)=O)C3=O)c3ccc(S(=O)(=O)O)cc3C2(C)C)C(C)(C)c2cc(S(=O)(=O)[O-])ccc21` (stereo partly drawn) [PLGLAG ACPP D-amino acid control, reference compound] (H-[dE][dE][dE][dE][dE][dE][dE][dE][dE][Ahx][dP][dL]G[dL][dA]G[dR][dR][dR][dR][dR][dR][dR][dR][dR][dC](X1)-NH2) yielded an SUV in series [2] of 0.14 ± 0.06 SUV.

Regarding `CC[N+]1=C(C=CC=CC=C2N(CCCCCC(=O)NCCN3C(=O)CC(SC[C@@H](NC(=O)[C@@H](CCCNC(=N)N)NC(=O)[C@@H](CCCNC(=N)N)NC(=O)[C@@H](CCCNC(=N)N)NC(=O)[C@@H](CCCNC(=N)N)NC(=O)[C@@H](CCCNC(=N)N)NC(=O)[C@@H](CCCNC(=N)N)NC(=O)[C@@H](CCCNC(=N)N)NC(=O)[C@@H](CCCNC(=N)N)NC(=O)[C@@H](CCCNC(=N)N)NC(=O)CNC(=O)[C@H](C)NC(=O)[C@H](CC(C)C)NC(=O)CNC(=O)[C@H](CC(C)C)NC(=O)[C@@H]4CCCN4C(=O)CCCCCNC(=O)[C@@H](CCC(=O)O)NC(=O)[C@@H](CCC(=O)O)NC(=O)[C@@H](CCC(=O)O)NC(=O)[C@@H](CCC(=O)O)NC(=O)[C@@H](CCC(=O)O)NC(=O)[C@@H](CCC(=O)O)NC(=O)[C@@H](CCC(=O)O)NC(=O)[C@@H](CCC(=O)O)NC(=O)[C@H](N)CCC(=O)O)C(N)=O)C3=O)c3ccc(S(=O)(=O)O)cc3C2(C)C)C(C)(C)c2cc(S(=O)(=O)[O-])ccc21` (stereo partly shown) [PLGLAG ACPP, reference compound] (H-[dE][dE][dE][dE][dE][dE][dE][dE][dE][Ahx]PLGLAG[dR][dR][dR][dR][dR][dR][dR][dR][dR][dC](X1)-NH2), the SUV in series [2] was determined as 0.51 ± 0.05 SUV. With `O=S(=O)(CC1CS1)c1ccc(Oc2ccccc2)cc1` (stereo not shown) [SB3CT], in series [1], the “inhibition … of RLQLKL ACPP (in words)” value was “unaffected”. `c1ccc(CN(CCN(Cc2ccccn2)Cc2ccccn2)Cc2ccccn2)nc1` [TPEN, N,N,N′,N-tetrakis (2-pyridylmethyl) ethylenediamine]: the “inhibition … of RLQLKL ACPP (in words)” value in series [1] is listed as “unaffected”.

Take `CC(=O)N[C@@H](CC(C)C)C(=O)N[C@@H](CC(C)C)C(=O)N[C@H](C=O)CCCNC(=N)N` [leupeptin]: the “inhibition … of RLQLKL ACPP (in words)” value in series [1] is recorded as “partially inhibited”. Still for that read-out and setting: as for `CC1(C)SCCN(S(=O)(=O)c2ccc(Oc3ccncc3)cc2)[C@H]1C(=O)NO` [prinomastat], the entry is “unaffected”. The compound `CC[N+]1=C(C=CC=CC=C2N(CCCCCC(=O)NCCN3C(=O)CC(SC[C@@H](NC(=O)[C@@H](CCCNC(=N)N)NC(=O)[C@@H](CCCNC(=N)N)NC(=O)[C@@H](CCCNC(=N)N)NC(=O)[C@@H](CCCNC(=N)N)NC(=O)[C@@H](CCCNC(=N)N)NC(=O)[C@@H](CCCNC(=N)N)NC(=O)[C@@H](CCCNC(=N)N)NC(=O)[C@@H](CCCNC(=N)N)NC(=O)[C@@H](CCCNC(=N)N)NC(=O)[C@@H](CC(C)C)NC(=O)[C@@H](CCCCN)NC(=O)[C@@H](CC(C)C)NC(=O)[C@@H](CCC(N)=O)NC(=O)[C@@H](CC(C)C)NC(=O)[C@@H](CCCNC(=N)N)NC(=O)CCCCCNC(=O)[C@@H](CCC(=O)O)NC(=O)[C@@H](CCC(=O)O)NC(=O)[C@@H](CCC(=O)O)NC(=O)[C@@H](CCC(=O)O)NC(=O)[C@@H](CCC(=O)O)NC(=O)[C@@H](CCC(=O)O)NC(=O)[C@@H](CCC(=O)O)NC(=O)[C@@H](CCC(=O)O)NC(=O)[C@H](N)CCC(=O)O)C(N)=O)C3=O)c3ccc(S(=O)(=O)O)cc3C2(C)C)C(C)(C)c2cc(S(=O)(=O)[O-])ccc21` (stereo partly shown) [rlqlkl ACPP] displayed an SUV at 6 h in series [2] (PyMT, 10 nmol) of 0.13 ± 0.03 SUV. Turning to aprotinin, the “inhibition … of RLQLKL ACPP (in words)” value in series [1] is reported as “partially inhibited”.
